NPY-Y1 PAM-ag – potentiates or activates human NPY-Y1 receptor; P25929; NPY-Y1 expressing cells, potentiator/agonist activation; activation, % at 3.6 µM; 220,000 tested, 0.37% active; AID 1304; in the data active = activation above about 33%, passing the limit was not always enough;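 also: cells stimulated with NPY at EC10 then isoproterenol at EC100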
Target sequence (P25929 whole entry, looked up): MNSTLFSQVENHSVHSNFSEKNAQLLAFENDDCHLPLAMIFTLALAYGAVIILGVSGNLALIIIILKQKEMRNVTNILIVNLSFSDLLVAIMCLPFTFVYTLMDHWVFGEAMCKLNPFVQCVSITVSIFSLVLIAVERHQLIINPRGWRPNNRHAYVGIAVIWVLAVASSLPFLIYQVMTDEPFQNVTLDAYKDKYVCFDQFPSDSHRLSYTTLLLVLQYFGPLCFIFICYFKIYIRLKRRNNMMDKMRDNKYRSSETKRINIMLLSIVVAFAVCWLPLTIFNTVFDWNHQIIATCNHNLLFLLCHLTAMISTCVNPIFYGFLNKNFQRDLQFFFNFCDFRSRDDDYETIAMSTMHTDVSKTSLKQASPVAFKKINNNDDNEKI
NPY2 pot ag – potentiators or agonists of human neuropeptide Y receptor Y2; P49146; cells expressing NPY-Y2, potentiator/agonist read-out; activation, % at 3.6 µM; 220,000 tested, 0.45% active; AID 1359; in the data active = activation above about 27%;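 also: cells stimulated with NPY near EC25 plus isoproterenol at EC100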
NPY-Y1 antag – NPY-Y1 (human) receptor antagonism | HEK293-CNG Y1 cells, membrane potential fluorescence; NPY at EC95, then isoproterenol | AID 1040 | inhibition, % at 3.6 µM | 200,000 tested, 1% active;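 active = inhibition above the campaign mean inhibition of all tested compounds plus 3 SD, cut at about 20% in these data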
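material = HEK293 cells with Y1 receptor plus CNG channel | also added = NPY 25 nM then isoproterenol 1 µM plus Ro 20-1724 25 µM | schedule = dye 3 h, compound 60 min room temperature, stimulation 45 min | measured by = membrane potential fluorescence | benchmarks = high control isoproterenol alone, low control NPY with isoproterenol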
NPY Y2 blocker – blocks the human neuropeptide Y Y2 receptor. inhibition, % at 2.7 µM. AID 793. NPY-Y2 expressing cells, antagonist mode. P49146. 140,000 tested, 0.99% active; in the data active = inhibition above about 17%
NPY-Y1 antag ct – human NPY-Y1 antagonism in NPY-Y2 counter-screen. 710 tested, 19% active. inhibition, % at 3.6 µM. cell-based NPY-Y1 antagonism counterscreen. shares compounds with NPY Y2 blocker; in the data active = inhibition above about 20%;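 also: cells challenged with NPY then isoproterenol with cAMP sensed through a CNG channel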
NPY-Y2 ant conf – confirmation of human neuropeptide Y receptor Y2 antagonists; 710 tested, 32% active; HEK293 NPY-Y2 CNG channel, membrane potential fluorescence; AID 1257; inhibition, % at 2.8 µM; shares compounds with NPY Y2 blocker;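 active = mean inhibition of triplicate wells above the hit cutoff set in the primary screen, cut at about 17% in these data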
Each line names hits and unclear results; the compound was inactive in the other large screens (follow-up assays come after a bar, where shown). In the library only some 1.8% were active in any assay of this set; here they are far more common.

S=c1nc[nH]c2c1[nH]c1ccc(Cl)cc12	none (no result: NPY-Y1 antag, NPY Y2 blocker)
COc1cccc(-c2nc(-c3ccc(NC(=O)Cc4ccccc4OC)cc3)no2)c1	NPY Y2 blocker 23.0 | NPY-Y1 antag ct inactive | NPY-Y2 ant conf 115.2
CCOC(=O)/C(N=Nc1ccc(Cl)cc1)=C(/O)c1ccc([N+](=O)[O-])cc1	NPY Y2 blocker 17 | NPY-Y1 antag ct inactive | NPY-Y2 ant conf inactive
Cc1ccccc1N1C(=O)c2ccccc2N2C(=O)c3ccccc3C12 (stereo not given)	NPY Y2 blocker 23 | NPY-Y1 antag ct inactive | NPY-Y2 ant conf inactive
CN(C)c1ccc(/C=C2\SC(=O)N(CC(O)Cn3c4ccccc4c4ccccc43)C2=O)cc1 (stereo not given)	NPY Y2 blocker 21.1 | NPY-Y1 antag ct 25.9 | NPY-Y2 ant conf inactive
Cc1ccc(C(C(=O)NC2CCCC2)N(Cc2cccnc2)C(=O)c2snc(C(N)=O)c2N)o1 (stereo not given)	none
O=[N+]([O-])c1ccc(-c2csc(Nc3ccccc3)[n+]2Cc2ccccc2)cc1	NPY Y2 blocker 19 | NPY-Y1 antag ct inactive | NPY-Y2 ant conf inactive
Cc1cccc2sc(N(CCCN(C)C)C(=O)c3sc4ccccc4c3Cl)nc12	none
Cc1ccc(C(=O)c2cc([N+](=O)[O-])ccc2N2CC(C)OC(C)C2)cc1 (stereo not given)	none
O=C(NC(=S)Nc1ccccc1N1CCCCC1)c1ccco1	NPY Y2 blocker 18 | NPY-Y1 antag ct inactive | NPY-Y2 ant conf inactive
CCN(CC)c1nc2cc(OC)ccc2cc1C#N	NPY Y2 blocker 23 | NPY-Y1 antag ct inactive | NPY-Y2 ant conf inactive
Cc1cccc(CSCCNC(=O)COc2ccc(Cl)cc2)c1	NPY Y2 blocker 22 | NPY-Y1 antag ct inactive | NPY-Y2 ant conf 17
COc1ccccc1CNC(=O)CSc1nc2ccccc2c(=O)n1CCCN1CCOCC1	none (no result: NPY Y2 blocker)
O=C(NNC1=Nc2cccc3cccc1c23)c1ccc(Br)cc1	none (no result: NPY Y2 blocker)
O=C(COc1ccccc1)Nc1cc(C(F)(F)F)ccc1N1CCCC1	NPY Y2 blocker 19.6 | NPY-Y1 antag ct 26.8 | NPY-Y2 ant conf inactive
CNC(=O)c1sc(-c2ccccc2)nc1C	none
O=C(COC(=O)c1cccc(Cl)c1)Nc1cc(Cl)ccc1Oc1ccccc1	NPY Y2 blocker 19.4 | NPY-Y1 antag ct inactive | NPY-Y2 ant conf inactive
COc1ccccc1NC(=O)c1ccc(-c2ccc(Br)cc2)o1	NPY Y2 blocker 21 | NPY-Y1 antag ct 21 | NPY-Y2 ant conf 43
Cc1cc(C)c(S(=O)(=O)Nc2ccnc(-c3cccnc3)n2)c(C)c1	none (no result: NPY Y2 blocker)
O=C1CSC(c2cccnc2)N1Cc1ccc(Cl)c(Cl)c1 (stereo not given)	none (no result: NPY-Y1 antag, NPY Y2 blocker)
CCn1nc(C(=O)OCC(=O)c2cc(C)n(Cc3cccs3)c2C)c2ccccc2c1=O	NPY Y2 blocker 24 | NPY-Y1 antag ct inactive | NPY-Y2 ant conf 25
COC(=O)c1ccccc1NC(=O)c1cnn2c(C(F)F)cc(C3CC3)nc12	NPY Y2 blocker 19 | NPY-Y1 antag ct 44 | NPY-Y2 ant conf 32
CCCCOC(=O)Nc1nc(C)c(C(=O)OCC)s1	NPY Y2 blocker 18 | NPY-Y1 antag ct inactive | NPY-Y2 ant conf inactive
OC1(c2ccccc2)CCN(Cc2ccccc2)C2CCCCC21 (stereo not given)	NPY Y2 blocker 29 | NPY-Y1 antag ct inactive | NPY-Y2 ant conf 43
COc1ccc(NC(=O)C2CCC(C(C)(C)C)CC2)cc1S(=O)(=O)N1CCCCC1 (stereo not given)	NPY Y2 blocker 21 | NPY-Y1 antag ct inactive | NPY-Y2 ant conf inactive
COC(=O)/C(=C\c1ccc2c(c1)c1ccccc1n2C)NC(=O)c1ccccc1	none
C=CC(C)Sc1nc2c(c(=O)n(C)c(=O)n2C)n1Cc1ccccc1Cl (stereo not given)	NPY Y2 blocker 18 | NPY-Y1 antag ct inactive | NPY-Y2 ant conf inactive
C/C(=N/NS(C)(=O)=O)c1ccc2ccccc2c1	NPY Y2 blocker 17 | NPY-Y1 antag ct inactive | NPY-Y2 ant conf inactive
Cc1c(-n2c(SCC(=O)NC(C)C)nc3ccccc3c2=O)c(=O)n(-c2ccccc2)n1C	none (no result: NPY Y2 blocker)
CC1CCCN(C(=O)CSc2nnc3n(C4CCCC4)c(=O)c4ccccc4n23)C1 (stereo not given)	none
Cc1ccc(C)c(N2CCN(CCCNC(=O)Cn3cccc3C(=O)c3ccccc3C)CC2)c1	none (no result: NPY Y2 blocker)
Cc1nc(-c2ccccc2)sc1C(=O)CSc1ccc(F)cc1	NPY Y2 blocker 20 | NPY-Y1 antag ct 21 | NPY-Y2 ant conf 25
COc1ccc(NC(=O)CSc2nc3ccccc3c(=O)n2CCCN2CCCCC2)c(OC)c1	NPY Y2 blocker 24 | NPY-Y1 antag ct inactive | NPY-Y2 ant conf 20
Cc1ccc2nc3c(c(Nc4ccc5c(c4)OCCO5)c2c1)CCC3	NPY Y2 blocker 22.0 | NPY-Y1 antag ct inactive | NPY-Y2 ant conf inactive
Cc1ccc(Cc2nnc3n(-c4ccccc4)nc(C(=O)c4ccccc4)n3c2=O)cc1	NPY Y2 blocker 17 | NPY-Y1 antag ct 40 | NPY-Y2 ant conf 67
Cc1ccccc1C(=O)c1cccn1CC(=O)NCCN1CCN(c2cccc(C)c2C)CC1	NPY Y2 blocker 21.4 | NPY-Y1 antag ct inactive | NPY-Y2 ant conf 24.6
CC(C)CN(CC(C)C)C(=S)Nc1ccc(Cl)cc1	none (no result: NPY Y2 blocker)
COC(=O)c1sccc1NC(=S)N1CCN(c2ccccc2F)CC1	NPY Y2 blocker 18 | NPY-Y1 antag ct inactive | NPY-Y2 ant conf inactive
C/C(Cn1nnc([N+](=O)[O-])n1)=N\NC(=O)c1ccccc1O	none (no result: NPY-Y1 antag, NPY Y2 blocker)
O=C(c1ccccc1)N(Cc1cccnc1)C1(C(=O)Nc2ccccc2)CCCCC1	NPY Y2 blocker 19 | NPY-Y1 antag ct inactive | NPY-Y2 ant conf inactive
Cc1ccc(C(C)C)c(OCCN(C)C)c1	none
CC(C)NCC(O)COCCOc1ccc(C(C)(C)C)cc1 (stereo not given)	NPY Y2 blocker 24.0 | NPY-Y1 antag ct inactive | NPY-Y2 ant conf inactive
O=C(Nc1ccccc1Cl)C1C2CCC3C(CCC21)C3(Cl)Cl (stereo not given)	NPY Y2 blocker 18 | NPY-Y1 antag ct inactive | NPY-Y2 ant conf inactive
CCCC(O)(CCC)C(=O)NN(C(=O)OC)c1ccccc1	NPY Y2 blocker 20 | NPY-Y1 antag ct inactive | NPY-Y2 ant conf inactive
CCOC(=O)c1c(-c2ccc(C)o2)csc1NC(=O)COC(=O)c1cccs1	NPY Y2 blocker 20 | NPY-Y1 antag ct inactive | NPY-Y2 ant conf inactive
Cc1ccc(-n2nc(C)cc2Nc2ncc(Cl)cc2Cl)cc1	none
O=C1c2ccccc2N2C(=O)c3ccccc3C2N1O (stereo not given)	none
CC(C)N(C(=O)CSc1nc2ccccc2n1Cc1ccccc1F)C(C)C	NPY Y2 blocker 17.2 | NPY-Y1 antag ct inactive | NPY-Y2 ant conf inactive
Cc1ccc(Oc2nc(CN3CCOCC3)nc3sc4c(c23)CCC(C)C4)cc1 (stereo not given)	NPY Y2 blocker 22 | NPY-Y1 antag ct 29 | NPY-Y2 ant conf 30
COC(=O)C1=C(C(=O)OC)SC2(S1)C(C(=O)OC)=C(C(=O)OC)SC1=C2c2cccc(C)c2NC1(C)C	NPY Y2 blocker 18 | NPY-Y1 antag ct inactive | NPY-Y2 ant conf 33
O=C(OCC1CC(c2ccccc2)=NO1)c1ccc(Br)cc1 (stereo not given)	NPY Y2 blocker 18 | NPY-Y1 antag ct inactive | NPY-Y2 ant conf inactive
